Most compounds without a hit are left out; they make up all but 3.4% or so of the library.
PHOSPHO1 inh: inhibitors of human PHOSPHO1 phosphatase | Q8TCT1 | recombinant PHOSPHO1, absorbance phosphatase assay | 290,000 tested, 1.1% active | inhibition, % at 13.3 µM; in the data active = inhibition above about 60%
Runt-SMMHC FRET: inhibitors of human RUNX1 Runt domain binding to CBFb-SMMHC; Cerulean-Runt/Venus-CBFb-SMMHC FRET ratio 530/480, 1 h; inhibition, % at 20 µM; 220,000 tested, 0.74% active; AID 1434;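 active = mean inhibition across duplicate retests at 20 µM reaching about 50%, limit read from the data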;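 note: inhibitors lower the FRET ratio by blocking Runt binding to CBFb-SMMHC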
RanGTP-Imp inh: inhibitors of RanGTP-importin-beta interaction, primary screen, biochemical, FRET, CFP-Ran, YFP-importin-beta, homogeneous | cell-free CFP-Ran/YFP-importin-beta FRET ratio | inhibition, % (concentration not given with the values) | 300,000 tested, 1.1% active;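 active = more than half of the replicate wells show a fall in the fluorescence ratio signal beyond about 16%, limit read from the data, passing the limit was not always enough; inconclusive = exactly half of the replicate wells pass the set limit; inactive = fewer than half of replicates pass the limit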
HMGR II inh: blocks class II HMG-CoA reductase of Enterococcus faecalis; purified E. faecalis HMGR, NADPH absorbance 340 nm kinetic; inhibition, % at 10 µM; 190,000 tested, 0.41% active; AID 1066;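 active = inhibition above a set limit, the median over all tested compounds plus 3 SD, cut at about 9.5% in these data; inconclusive = no clear call, values can overlap the other calls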;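 note: enzyme runs in reverse so mevalonate oxidation gives rising NADPH absorbance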
Wee1 stabilizer: blocks degradation of human Wee1 kinase | 220,000 tested, 1.2% active | reporter increase, % at 5 µM | HeLa Luc-Wee1K328M stability, luciferase luminescence; 100% = proteasome inhibitor MG132 effect;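 active = activation above the mean of all tested compounds plus 3 SD, set per screening run, cut at about 8.8% in these data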;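 note: cells exposed to compound for 20 h before luminescence read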
Target sequence (P30291 whole entry K328M): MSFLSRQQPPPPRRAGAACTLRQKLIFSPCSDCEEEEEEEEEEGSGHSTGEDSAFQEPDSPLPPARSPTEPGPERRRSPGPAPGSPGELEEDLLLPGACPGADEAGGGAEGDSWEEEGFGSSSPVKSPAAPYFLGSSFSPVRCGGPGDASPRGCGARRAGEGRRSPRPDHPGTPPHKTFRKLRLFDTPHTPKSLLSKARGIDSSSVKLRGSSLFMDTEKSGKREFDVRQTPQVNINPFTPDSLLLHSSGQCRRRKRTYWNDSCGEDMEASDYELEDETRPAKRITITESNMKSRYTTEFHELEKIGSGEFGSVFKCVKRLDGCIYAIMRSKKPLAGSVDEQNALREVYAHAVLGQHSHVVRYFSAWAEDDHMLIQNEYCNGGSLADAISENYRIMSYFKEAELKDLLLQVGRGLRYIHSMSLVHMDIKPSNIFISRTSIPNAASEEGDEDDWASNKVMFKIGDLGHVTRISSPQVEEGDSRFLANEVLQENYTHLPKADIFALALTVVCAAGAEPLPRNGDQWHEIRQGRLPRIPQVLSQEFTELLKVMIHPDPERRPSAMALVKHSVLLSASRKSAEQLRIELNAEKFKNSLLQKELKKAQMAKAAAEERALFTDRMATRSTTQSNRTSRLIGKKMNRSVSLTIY
Runt-CBFb FRET: blocks binding of human RUNX1 Runt domain to CBFb; Cerulean-Runt/Venus-CBFb FRET ratio 530/480, 1 h; inhibition, % at 20 µM; 220,000 tested, 0.46% active; AID 1496; Q01196+Q13951;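 active = inhibition over about 50% at 20 µM in the single-dose screen, limit read from the data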
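System: Cerulean-labeled Runt domain protein | Quantity: 100 nM of each labeled protein | Schedule: 1 h compound exposure, room temperature | Detection: Fluorescence energy transfer, 422 nm excitation, 530/480 nm emission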
Hits are given with their value.

Results for CC(OC(=O)CCc1nc2ccccc2[nH]c1=O)c1ccccc1 (stereo unspecified) ?
PHOSPHO1 inh: inactive; Runt-SMMHC FRET: inactive; RanGTP-Imp inh: inactive; HMGR II inh: inactive; Wee1 stabilizer: 11; Runt-CBFb FRET: inactive

How did CC(=O)n1c2c(c3ccccc31)OC(N)=C(C#N)C2c1ccc(C(C)C)cc1 (stereo unspecified) do in these assays?
PHOSPHO1 inh: inactive; Runt-SMMHC FRET: inactive; RanGTP-Imp inh: 31; HMGR II inh: inactive; Wee1 stabilizer: inactive; Runt-CBFb FRET: inactive

What do the screens show for `Cc1cccc(C)c1NC(=O)C1=C(O)c2sccc2N(C)S1(=O)=O`?
PHOSPHO1 inh: inactive; Runt-SMMHC FRET: 59; RanGTP-Imp inh: 46; HMGR II inh: inactive; Wee1 stabilizer: inactive; Runt-CBFb FRET: inactive

What do the screens show for `COC(=O)C1=CN(Cc2ccc(OC)c(OC)c2)C=C(C(=O)OC)C1c1ccc(O)cc1`?
PHOSPHO1 inh: inactive; RanGTP-Imp inh: inconclusive

How did Oc1cccc(Nc2nc(O)c(/C=C3\C=Nc4ccccc43)s2)c1 do in these assays?
PHOSPHO1 inh: inactive; Runt-SMMHC FRET: inactive; Wee1 stabilizer: inactive; Runt-CBFb FRET: inactive

What do the screens show for `CCOC(=O)C1CCCN(C(=O)Cn2sc3nc(C)cc(C)c3c2=O)C1` (stereo unspecified)?
PHOSPHO1 inh: inactive; Runt-SMMHC FRET: 59; RanGTP-Imp inh: inactive; HMGR II inh: inactive; Wee1 stabilizer: inactive; Runt-CBFb FRET: inactive

How did CC(OC(=O)/C=C/c1ccc2ccccc2n1)C(=O)Nc1ccc(S(N)(=O)=O)cc1 (stereo unspecified) do in these assays?
RanGTP-Imp inh: inactive

Results for N#Cc1c(N)n(-c2ccccc2N)c2nc3ccccc3nc12 ?
PHOSPHO1 inh: inactive; Runt-SMMHC FRET: inactive; RanGTP-Imp inh: inactive; Wee1 stabilizer: inactive; Runt-CBFb FRET: inactive

How did Cc1ccc(S(=O)(=O)C(C#N)c2nc3ccccc3nc2N2CCN(C)CC2)cc1C (stereo unspecified) do in these assays?
PHOSPHO1 inh: inactive; Runt-SMMHC FRET: inactive; RanGTP-Imp inh: 94; HMGR II inh: inactive; Wee1 stabilizer: inactive; Runt-CBFb FRET: inactive

What do the screens show for `C=CCNc1nc2c(c(=O)[nH]c(=O)n2C)n1CC(O)COc1ccc2ccccc2c1` (stereo unspecified)?
PHOSPHO1 inh: inactive; RanGTP-Imp inh: inactive

How did CCN1CCN(S(=O)(=O)c2c(C)cc(C)cc2C)CC1 do in these assays?
PHOSPHO1 inh: inactive; RanGTP-Imp inh: inactive

How did O=C(Cc1ccc(Cl)cc1)NCC(=O)N1CCN(Cc2ccccc2)CC1 do in these assays?
PHOSPHO1 inh: inactive; RanGTP-Imp inh: inactive

How did COc1ccc(C2CC(=O)N3C(=C2C#N)SCC3(O)c2ccccc2)cc1 (stereo unspecified) do in these assays?
PHOSPHO1 inh: inactive; Runt-SMMHC FRET: inactive; RanGTP-Imp inh: inactive; HMGR II inh: inactive; Wee1 stabilizer: inactive; Runt-CBFb FRET: inactive

Results for CN(C(=S)NC(=O)c1ccc(Cl)cc1)C1CCCCC1 ?
PHOSPHO1 inh: inactive; RanGTP-Imp inh: inactive

Results for COC(=O)C1=CN(Cc2ccc(OC)c(OC)c2)C=C(C(=O)OC)C1c1ccc(F)cc1 ?
PHOSPHO1 inh: inactive; RanGTP-Imp inh: 18

How did Cc1ncc([N+](=O)[O-])n1CC(=O)NCCc1ccccc1 do in these assays?
PHOSPHO1 inh: inactive; Runt-SMMHC FRET: inactive; RanGTP-Imp inh: inactive; HMGR II inh: inactive; Wee1 stabilizer: inactive; Runt-CBFb FRET: inactive

What do the screens show for `COc1ccccc1C1CN(c2ccccc2)N=C1c1cccs1` (stereo unspecified)?
PHOSPHO1 inh: inactive; Runt-SMMHC FRET: 59.4; RanGTP-Imp inh: inactive; HMGR II inh: inactive; Wee1 stabilizer: inactive; Runt-CBFb FRET: inactive

Results for CN1CCN(S(=O)(=O)c2cccc(C(=O)N(Cc3nnc(-c4ccccc4Cl)o3)C3CC3)c2)CC1 ?
PHOSPHO1 inh: inactive; RanGTP-Imp inh: inactive

What do the screens show for `Cc1ccc(-c2nc(=S)c3c(n2Cc2ccco2)CCCC3)cc1`?
PHOSPHO1 inh: inactive; Runt-SMMHC FRET: inactive; HMGR II inh: inactive; Wee1 stabilizer: inactive; Runt-CBFb FRET: inactive

Screening data from PubChem.
